Data taken from ChEMBL document CHEMBL4823242, “Cytotoxic Naphthoquinone Analogues, Including Heterodimers, and Their Structure Elucidation Using LR-HSQMBC NMR Experiments” (J Nat Prod, 2021).

Experiments:
Assay type in all cases: functional, cell-based
OVCAR-3 = assay: Cytotoxicity against human OVCAR-3 cells after 72 hrs by Cell Titer-Blue cell viability assay; conditions: OVCAR-3, 72 h
How it was run: (§1)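 Cells kept at 37 °C, 5% CO2 in RPMI 1640 with 10% FBS, penicillin 100 units/mL and streptomycin 100 μg/mL. Log-phase cells harvested by trypsin, washed twice, seeded at 5,000 per well and left overnight. DMSO-dissolved samples diluted and added, then 72 h at 37 °C. Viability read by CellTiter-Blue absorbance. IC50 is the concentration giving 50% growth relative to DMSO control.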

MDA-MB-231 = assay: Cytotoxicity against human MDA-MB-231 cells after 72 hrs by Cell Titer-Blue cell viability assay; conditions: MDA-MB-231, 72 h; how it was run: as §1
MDA-MB-435 = assay: Cytotoxicity against human MDA-MB-435 cells after 72 hrs by Cell Titer-Blue cell viability assay; conditions: MDA-MB-435, 72 h; how it was run: as §1

Structure (SMILES)	IC50 (OVCAR-3)	IC50 (MDA-MB-231)	IC50 (MDA-MB-435)
COC1=CC(=O)c2c(cc(OC)c(C)c2O)C1=O	9.6 µM	15 µM	3.2 µM
CCc1c(OC)cc2c(c1O)C(=O)C[C@@H](OC)[C@H]2O	> 25 µM	> 25 µM	> 25 µM
COC1=CC(=O)c2c(cc(OC)c(C(C)C3=C(O)C(=O)c4cc(OC)cc(O)c4C3=O)c2O)C1=O (racemic)	17 µM	20 µM	3.6 µM
COC1=CC(=O)c2c(cc(OC)c(C(C)OC)c2O)C1=O (racemic)	13 µM	12 µM	3.4 µM
COC1=CC(=O)c2c(cc(OC)c(C(C)C3=C(O)C(=O)c4cc(O)c(C(C)=O)c(O)c4C3=O)c2O)C1=O (racemic) [KIRSCHSTEININ]	6.6 µM	4.4 µM	2.2 µM
CCc1c(OC)cc2c(c1O)C(=O)C(C(C)c1c(OC)cc3c(c1O)C(=O)C=C(OC)C3=O)=C(O)C2=O (racemic)	18 µM	17 µM	15 µM
COC1=CC(=O)c2c(cc(OC)c(C(C)OC(C)=O)c2O)C1=O (racemic)	0.9 µM	6.2 µM	0.7 µM
CC(=O)O[C@H]1C(=O)[C@@]2(C)[C@H]([C@H](OC(=O)c3ccccc3)[C@]3(O)C[C@H](OC(=O)[C@H](O)[C@@H](NC(=O)c4ccccc4)c4ccccc4)C(C)=C1C3(C)C)[C@]1(OC(C)=O)CO[C@@H]1C[C@@H]2O [PACLITAXEL]	0.0051 µM	0.0002 µM	
CCc1c(OC)cc2c(c1O)C(=O)C=C(OC)C2=O	7.3 µM	7.8 µM	2.1 µM
COC1=CC(=O)c2c(cc(OC)c(C(C)O)c2O)C1=O (racemic)	7.9 µM	12 µM	3 µM
